Measured values: ChEMBL document CHEMBL1132760, “Coumarin inhibitors of gyrase B with N-propargyloxy-carbamate as an effective pyrrole bioisostere” (2000)
Values after ≈ are worked out from the molar mass of the structure shown.

Key:
[1] = tested on: Staphylococcus aureus; assay: Antibacterial activity against Staphylococcus aureus 011HT3; assay type: functional
Summary of the method: (§1)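 MIC by 2-fold broth microdilution, read after 24 h incubation; strain resistance phenotypes noted.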

[2] = tested on: Staphylococcus aureus; assay: Antibacterial activity tested against novobiocin resistant Staphylococcus aureus 011HT1; assay type: functional; summary of the method: as §1
[3] = In vitro activity against Staphylococcus aureus DNA gyrase subunit B supercoiling, expressed as IC50 novobiocin / IC50 compound; assay type: functional
[4] = tested on: Staphylococcus epidermidis; assay: Antibacterial activity against oxacillin resistant Staphylococcus epidermidis 012GO42; assay type: functional
Summary of the method: (§2)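 MIC read after 24 h incubation by two-fold broth microdilution. Strains are tested with their labelled resistance phenotypes (ofloxacin, oxacillin, erythromycin, novobiocin, teicoplanin or vancomycin resistance, as given in each strain designation).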

[5] = tested on: Enterococcus faecium; assay: Antibacterial activity against vancomycin, teicoplanin, erythromycin resistant Enterococcus faecium; assay type: functional; summary of the method: as §2
[6] = tested on: Streptococcus pyogenes; assay: Antibacterial activity tested against Streptococcus pyogenes 02AIUC1; assay type: functional; summary of the method: as §1
[7] = tested on: Escherichia coli; assay: In vitro activity against Escherichia coli DNA gyrase subunit B supercoiling, expressed as IC50 novobiocin / IC50 compound; assay type: functional
[8] = tested on: Staphylococcus aureus; assay: Antibacterial activity against ofloxacin,oxacillin,erythromycin resistant Staphylococcus aureus 011GO64.; assay type: functional; summary of the method: as §2
[9] = tested on: DNA gyrase (Staphylococcus aureus); assay: In vitro activity against Staphylococcus aureus DNA gyrase supercoiling, expressed as IC50 novobiocin / IC50 compound

Row | Compound | MIC [1] | MIC [2] | Ratio [3] | MIC [4] | MIC [5] | MIC [6] | Ratio [7] | MIC [8] | Ratio [9]
1 | C#CCONC(=O)O[C@H]1[C@@H](O)[C@H](Oc2ccc3c(O)c(C(=O)NOCC=C(C)C)c(=O)oc3c2C)OC(C)(C)[C@@H]1OC | < 0.04 µg/mL | 0.6 µg/mL (≈ 1.02 µM) | 2 | 0.15 µg/mL (≈ 0.254 µM) | 0.3 µg/mL (≈ 0.508 µM) | 0.08 µg/mL (≈ 0.135 µM) | – | – | –
2 | CCOC(=O)c1c(O)oc2c(C)c(O[C@@H]3OC(C)(C)[C@H](OC)[C@@H](OC(=O)NOC)[C@H]3O)ccc2c1=O | > 40 µg/mL | > 40 µg/mL | – | > 40 µg/mL | > 40 µg/mL | > 40 µg/mL | 0.66 | – | –
3 | C#CCONC(=O)O[C@H]1[C@@H](O)[C@H](Oc2ccc3c(O)c(C(C)=O)c(=O)oc3c2C)OC(C)(C)[C@@H]1OC | < 0.04 µg/mL | 2.5 µg/mL (≈ 4.95 µM) | 8.1 | < 0.04 µg/mL | 1.2 µg/mL (≈ 2.37 µM) | 0.3 µg/mL (≈ 0.593 µM) | – | 0.6 µg/mL (≈ 1.19 µM) | –
4 | CO[C@@H]1[C@@H](OC(=O)c2ccc(C)[nH]2)[C@@H](O)[C@H](Oc2ccc3c(O)c(C(N)=O)c(=O)oc3c2C)OC1(C)C | < 0.04 µg/mL | 2.5 µg/mL (≈ 4.84 µM) | – | – | 2.5 µg/mL (≈ 4.84 µM) | 0.15 µg/mL (≈ 0.29 µM) | 1.67 | – | –
5 | C#CCONC(=O)O[C@H]1[C@@H](O)[C@H](Oc2ccc3c(O)c(/C(C)=N/OCc4ccsc4)c(=O)oc3c2C)OC(C)(C)[C@@H]1OC | < 0.04 µg/mL | 2.5 µg/mL (≈ 4.05 µM) | 1.3 | < 0.04 µg/mL | 0.6 µg/mL (≈ 0.973 µM) | 0.15 µg/mL (≈ 0.243 µM) | – | – | –
6 | CO/N=C(\C)c1c(O)oc2c(C)c(O[C@@H]3OC(C)(C)[C@H](OC)[C@@H](OC(=O)c4ccc(C)[nH]4)[C@H]3O)ccc2c1=O | 0.15 µg/mL (≈ 0.275 µM) | 40 µg/mL (≈ 73.5 µM) | – | – | 10 µg/mL (≈ 18.4 µM) | 0.3 µg/mL (≈ 0.551 µM) | 3.3 | – | –
7 | C#CCONC(=O)O[C@H]1[C@@H](O)[C@H](Oc2ccc3c(O)c(C(=O)Nc4cccnc4)c(=O)oc3c2C)OC(C)(C)[C@@H]1OC | < 0.04 µg/mL | 1.2 µg/mL (≈ 2.06 µM) | 0.67 | < 0.04 µg/mL | 0.6 µg/mL (≈ 1.03 µM) | 0.08 µg/mL (≈ 0.137 µM) | – | – | –
8 | C=CCONC(=O)O[C@H]1[C@@H](O)[C@H](Oc2ccc3c(=O)c(C(=O)OCC)c(O)oc3c2C)OC(C)(C)[C@@H]1OC | 10 µg/mL (≈ 18.6 µM) | > 40 µg/mL | – | 20 µg/mL (≈ 37.2 µM) | > 40 µg/mL | 20 µg/mL (≈ 37.2 µM) | 2 | 20 µg/mL (≈ 37.2 µM) | –
9 | C#CCONC(=O)O[C@H]1[C@@H](O)[C@H](Oc2ccc3c(=O)c(/C(C)=N/OC)c(O)oc3c2C)OC(C)(C)[C@@H]1OC | 0.15 µg/mL (≈ 0.281 µM) | 5 µg/mL (≈ 9.35 µM) | 12.5 | 0.08 µg/mL (≈ 0.15 µM) | 2.5 µg/mL (≈ 4.68 µM) | 0.6 µg/mL (≈ 1.12 µM) | – | 0.15 µg/mL (≈ 0.281 µM) | –
10 | C#CCONC(=O)O[C@H]1[C@@H](O)[C@H](Oc2ccc3c(=O)c(/C(C)=N/OCC)c(O)oc3c2C)OC(C)(C)[C@@H]1OC | 0.08 µg/mL (≈ 0.146 µM) | 2.5 µg/mL (≈ 4.56 µM) | 8.3 | 0.15 µg/mL (≈ 0.273 µM) | 1.2 µg/mL (≈ 2.19 µM) | 0.6 µg/mL (≈ 1.09 µM) | – | 0.15 µg/mL (≈ 0.273 µM) | –
11 | C#CCONC(=O)O[C@H]1[C@@H](O)[C@H](Oc2ccc3c(O)c(C(=O)NCCN4CCOCC4)c(=O)oc3c2C)OC(C)(C)[C@@H]1OC | < 0.04 µg/mL | 1.2 µg/mL (≈ 1.94 µM) | 2.6 | 0.08 µg/mL (≈ 0.129 µM) | 2.5 µg/mL (≈ 4.03 µM) | 1.2 µg/mL (≈ 1.94 µM) | – | 0.08 µg/mL (≈ 0.129 µM) | –
12 | C#CCNC(=O)O[C@H]1[C@@H](O)[C@H](Oc2ccc3c(=O)c(C(=O)OCC)c(O)oc3c2C)OC(C)(C)[C@@H]1OC | 40 µg/mL (≈ 77 µM) | > 40 µg/mL | – | 20 µg/mL (≈ 38.5 µM) | > 40 µg/mL | > 40 µg/mL | 0.38 | – | –
13 | CO[C@@H]1[C@@H](OC(=O)c2ccc(C)[nH]2)[C@@H](O)[C@H](Oc2ccc3c(O)c(C(C)=O)c(=O)oc3c2C)OC1(C)C | < 0.04 µg/mL | 5 µg/mL (≈ 9.7 µM) | – | – | 2.5 µg/mL (≈ 4.85 µM) | 0.3 µg/mL (≈ 0.582 µM) | 2 | – | –
14 | C#CCONC(=O)O[C@H]1[C@@H](O)[C@H](Oc2ccc3c(O)c(/C(C)=N/OCCN4CCOCC4)c(=O)oc3c2C)OC(C)(C)[C@@H]1OC | 0.15 µg/mL (≈ 0.237 µM) | 5 µg/mL (≈ 7.89 µM) | 4 | 0.15 µg/mL (≈ 0.237 µM) | 20 µg/mL (≈ 31.6 µM) | 1.2 µg/mL (≈ 1.89 µM) | – | 0.6 µg/mL (≈ 0.947 µM) | –
15 | C#CCONC(=O)O[C@H]1[C@@H](O)[C@H](Oc2ccc3c(O)c(C(N)=O)c(=O)oc3c2C)OC(C)(C)[C@@H]1OC | < 0.04 µg/mL | 0.3 µg/mL (≈ 0.592 µM) | – | < 0.04 µg/mL | 0.08 µg/mL (≈ 0.158 µM) | 0.6 µg/mL (≈ 1.18 µM) | 1 | – | –
16 | C#CCONC(=O)O[C@H]1[C@@H](O)[C@H](Oc2ccc3c(=O)c(C(=O)NOCC)c(O)oc3c2C)OC(C)(C)[C@@H]1OC | < 0.04 µg/mL | 1.2 µg/mL (≈ 2.18 µM) | 5.6 | 0.6 µg/mL (≈ 1.09 µM) | 0.6 µg/mL (≈ 1.09 µM) | 0.15 µg/mL (≈ 0.272 µM) | – | 0.08 µg/mL (≈ 0.145 µM) | –
17 | CC#CCONC(=O)O[C@H]1[C@@H](O)[C@H](Oc2ccc3c(=O)c(C(=O)OCC)c(O)oc3c2C)OC(C)(C)[C@@H]1OC | 10 µg/mL (≈ 18.2 µM) | > 40 µg/mL | – | 10 µg/mL (≈ 18.2 µM) | > 40 µg/mL | > 40 µg/mL | – | 40 µg/mL (≈ 72.8 µM) | 0.5
18 | CCOC(=O)c1c(O)oc2c(C)c(O[C@@H]3OC(C)(C)[C@H](OC)[C@@H](OC(=O)NC(C)C)[C@H]3O)ccc2c1=O | > 40 µg/mL | > 40 µg/mL | – | > 40 µg/mL | > 40 µg/mL | > 40 µg/mL | 0.025 | – | –
19 | CO[C@@H]1[C@@H](OC(N)=O)[C@@H](O)[C@H](Oc2ccc3c(O)c(NC(=O)c4ccc(O)c(CC=C(C)C)c4)c(=O)oc3c2C)OC1(C)C [NOVOBIOCIN] | < 0.04 µg/mL | 10 µg/mL (≈ 16.3 µM) | – | < 0.04 µg/mL | 0.6 µg/mL (≈ 0.979 µM) | 0.3 µg/mL (≈ 0.49 µM) | – | – | –
20 | C#CCONC(=O)O[C@H]1[C@@H](O)[C@H](Oc2ccc3c(O)c(C(=O)NCCO)c(=O)oc3c2C)OC(C)(C)[C@@H]1OC | < 0.04 µg/mL | 1.2 µg/mL (≈ 2.18 µM) | 2.6 | < 0.04 µg/mL | 1.2 µg/mL (≈ 2.18 µM) | 0.6 µg/mL (≈ 1.09 µM) | – | 0.08 µg/mL (≈ 0.145 µM) | –
21 | CCOC(=O)c1c(O)oc2c(C)c(O[C@@H]3OC(C)(C)[C@H](OC)[C@@H](OC(=O)c4ccc(C)[nH]4)[C@H]3O)ccc2c1=O | 0.3 µg/mL (≈ 0.55 µM) | > 20 µg/mL | – | – | 5 µg/mL (≈ 9.17 µM) | 0.3 µg/mL (≈ 0.55 µM) | 3.1 | – | –
22 | CCONC(=O)OC1[C@@H](O)[C@H](Oc2ccc3c(O)c(C(=O)OCC)c(=O)oc3c2C)OC(C)(C)[C@@H]1OC (single isomer, unassigned) | 20 µg/mL (≈ 38.1 µM) | > 40 µg/mL | – | > 40 µg/mL | > 40 µg/mL | 40 µg/mL (≈ 76.1 µM) | 2 | – | –
23 | C#CCONC(=O)O[C@H]1[C@@H](O)[C@H](Oc2ccc3c(=O)c(C(=O)OCC)c(O)oc3c2C)OC(C)(C)[C@@H]1OC | 1.2 µg/mL (≈ 2.24 µM) | > 40 µg/mL | – | 0.3 µg/mL (≈ 0.56 µM) | 10 µg/mL (≈ 18.7 µM) | 20 µg/mL (≈ 37.3 µM) | 5.6 | 2.5 µg/mL (≈ 4.67 µM) | –
24 | CCOC(=O)c1c(O)oc2c(C)c(O[C@@H]3OC(C)(C)[C@H](OC)[C@@H](OC(=O)NOC(C)C)[C@H]3O)ccc2c1=O | > 40 µg/mL | > 40 µg/mL | – | > 40 µg/mL | > 40 µg/mL | > 40 µg/mL | 2 | – | –
25 | C#CCONC(=O)O[C@H]1[C@@H](O)[C@H](Oc2ccc3c(=O)c(/C(C)=N/OCOCCOC)c(O)oc3c2C)OC(C)(C)[C@@H]1OC | 0.08 µg/mL (≈ 0.131 µM) | 10 µg/mL (≈ 16.4 µM) | 4 | 1.2 µg/mL (≈ 1.97 µM) | 5 µg/mL (≈ 8.22 µM) | 0.6 µg/mL (≈ 0.986 µM) | – | 0.6 µg/mL (≈ 0.986 µM) | –
26 | CCOC(=O)c1c(O)oc2c(C)c(O[C@@H]3OC(C)(C)[C@H](OC)[C@@H](OC(N)=O)[C@H]3O)ccc2c1=O | > 40 µg/mL | > 40 µg/mL | – | – | > 40 µg/mL | > 40 µg/mL | 1.6 | – | –
27 | C=CCNC(=O)O[C@H]1[C@@H](O)[C@H](Oc2ccc3c(=O)c(C(=O)OCC)c(O)oc3c2C)OC(C)(C)[C@@H]1OC | > 40 µg/mL | > 40 µg/mL | – | 20 µg/mL (≈ 38.3 µM) | > 40 µg/mL | > 40 µg/mL | 0.38 | – | –
28 | C#CCONC(=O)O[C@H]1[C@@H](O)[C@H](Oc2ccc3c(=O)c(C(=O)NOC)c(O)oc3c2C)OC(C)(C)[C@@H]1OC | 0.08 µg/mL (≈ 0.149 µM) | 10 µg/mL (≈ 18.6 µM) | 11.1 | 0.08 µg/mL (≈ 0.149 µM) | 2.5 µg/mL (≈ 4.66 µM) | 0.6 µg/mL (≈ 1.12 µM) | – | 0.6 µg/mL (≈ 1.12 µM) | –
